Screens from PubChem BioAssay.
An excerpt weighted towards active compounds, which were near 3.3% of everything screened.
NRP1-CendR mod: modulators of CendR peptide binding to NRP-1, primary screen, biochemical, fluorescence polarization, uHTS; FAM-RPARPAR peptide binding to NRP-1; hit rate 0.85% among 360,000; inhibition, % at 25 µM;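 active means inhibition or corrected inhibition above about 18%, plus a signal ratio from 0.5 to 1.5, limit read from the data, passing the limit was not always enough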
Target sequence (O14786 whole entry, looked up): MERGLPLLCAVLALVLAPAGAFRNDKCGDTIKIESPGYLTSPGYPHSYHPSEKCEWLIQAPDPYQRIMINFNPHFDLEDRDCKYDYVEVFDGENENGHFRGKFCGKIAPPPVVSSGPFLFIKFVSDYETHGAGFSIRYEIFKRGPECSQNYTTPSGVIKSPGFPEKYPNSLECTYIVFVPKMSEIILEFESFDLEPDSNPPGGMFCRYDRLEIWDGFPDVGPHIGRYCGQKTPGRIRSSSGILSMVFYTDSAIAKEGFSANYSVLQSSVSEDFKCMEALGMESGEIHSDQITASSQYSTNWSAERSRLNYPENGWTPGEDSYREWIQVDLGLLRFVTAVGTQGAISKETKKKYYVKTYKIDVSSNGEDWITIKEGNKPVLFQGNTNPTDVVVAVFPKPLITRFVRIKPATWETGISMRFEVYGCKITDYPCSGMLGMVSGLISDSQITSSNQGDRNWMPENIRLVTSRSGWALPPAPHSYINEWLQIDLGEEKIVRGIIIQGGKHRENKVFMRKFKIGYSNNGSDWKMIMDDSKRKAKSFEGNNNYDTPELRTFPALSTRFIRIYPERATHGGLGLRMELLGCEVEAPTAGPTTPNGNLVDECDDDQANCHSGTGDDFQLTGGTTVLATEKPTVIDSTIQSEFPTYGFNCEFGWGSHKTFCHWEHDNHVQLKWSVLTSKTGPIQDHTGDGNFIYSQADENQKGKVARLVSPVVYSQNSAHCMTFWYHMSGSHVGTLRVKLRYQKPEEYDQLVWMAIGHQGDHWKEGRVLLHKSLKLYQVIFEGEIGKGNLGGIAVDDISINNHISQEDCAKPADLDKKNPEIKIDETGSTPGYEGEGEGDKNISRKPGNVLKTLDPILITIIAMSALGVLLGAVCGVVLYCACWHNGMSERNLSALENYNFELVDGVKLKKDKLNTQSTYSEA
sPLA2-III inh: human group III sPLA2 inhibitors, primary screen, biochemical, QFRET, BODIPY PC-A2 liposome substrate; Group 3 secretory phospholipase A2 (Homo sapiens), Q9NZ20; QFRET BODIPY PC-A2 liposome hydrolysis, fluorescence; inhibition, % at 12.2 µM; hit rate 0.56% among 370,000;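 active means inhibition above mean plus 3 SD of compounds lying within the high and low control bounds, cut at about 19% in these data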;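 further: 0% = median of test compound wells and 100% = no enzyme DMSO wells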
Hep lipid drop: inhibitors of hepatocyte lipid droplet formation, primary screen, imaging, high-throughput imaging, BODIPY stain. AML12 mouse hepatocytes, oleate lipid droplets. inhibition, % at 6.5 µM. hit rate 0.4% among 240,000;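 active means lipid droplet intensity inhibited by at least 50%, with more than 500 cells counted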
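Material – mouse AML12 hepatocyte cell line, fixed after treatment · Compound dosing – one dose, 6.5 µM compound · Times – compound with oleate, overnight · Measured by – Image-based BODIPY and DAPI two-channel analysis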
Arr AP2 block: inhibitors of beta-arrestin/AP2 binding, primary screen, biochemical, GPCR trafficking, flow cytometry. beta-arrestin 1 C-terminal peptide binding to AP2 beta2-adaptin appendage (human). FITC-arrestin peptide / GST-AP2 beads; AP2 beta2 appendage carries R879A mutation. inhibition, % at 10 µM. hit rate 0.31% among 340,000. AID 504490, 2011;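 active means inhibition above a set limit, near 3 SD of compounds lacking own fluorescence, cut at about 54% in these data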;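 further: plate controls were DMSO wells for no effect and 5 µM unlabelled arrestin peptide for full effect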
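Material – GST-tagged AP2 beta2-adaptin appendage (R879A) on 4 µm glutathione beads · Probe or stimulus – fluorescein-tagged arrestin peptide at 50 nM final · Timing – 12 min plus 1 h, RT · Detection – bead flow cytometry, FITC channel · Read-out basis – inhibition as reduced fluorescein signal on beads, percent · Medium – PBS plus Tween 20 (0.05%) and BSA (0.1%)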
HTR2A ag: mouse Htr2a agonists via beta-arrestin recruitment, primary screen, cell-based, luminescence; activation, % at 7.6 µM; AID 624169, 2012; hit rate 0.66% among 360,000; CHO-K1 mHTR2A beta-arrestin complementation; percent of 30 µM serotonin response; 5-hydroxytryptamine receptor 2A (Mus musculus), P35363;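 active means activation above a run cutoff, the mean activation of all tested compounds plus 3 SD, cut at about 14% in these data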;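 further: 0% = plate median of compound wells and 100% = 30 µM serotonin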
PfM18AAP inh: PfM18AAP inhibitors, malaria aminopeptidase, primary screen, biochemical, QFRET, recombinant enzyme. H-Glu-NHMec fluorogenic cleavage. inhibition, % at 7.35 µM. hit rate 1.2% among 290,000. AID 1822, 2009;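 active means inhibition above the campaign mean inhibition over all tested compounds plus 3 SD, cut at about 28% in these data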;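 further: 0% = plate median of test compound wells and 100% = 2 mM ZnCl2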
* marks the source's active call; other numbers are inactive results; . = no result given.

SMILES	NRP1-CendR mod	sPLA2-III inh	Hep lipid drop	Arr AP2 block	HTR2A ag	PfM18AAP inh
COc1ccc(NC(=O)CC2Sc3ncnn3C2=O)cc1 (stereo not drawn)	-11	3	3	-4	-3	15
CCn1c2ccccc2c2nnc(NN)nc21	1	3	-2	-5	10	31*
COc1ccc(-c2cc(C(F)F)n3ncc(C(=O)N4CCc5ccccc54)c3n2)cc1	-8	9	18	.	1	-1
CC(=O)Nc1ccc(NC(=O)C(C)OC(=O)c2ccc3c(c2)OCCO3)cc1 (stereo not drawn)	-4	-4	15	24	-2	3
OCC1CCCN(C(=S)Nc2ccc(Nc3ccccc3)cc2)C1 (stereo not drawn)	33*	1	-6	14	-4	11
COc1ccccc1C(C(=O)c1ccccc1)c1ccc2ccccc2c1 (stereo not drawn)	-3	2	.	.	-3	.
O=C(NCCC1=CCCCC1)C1CC(=O)N(C2CCCCCC2)C1 (stereo not drawn)	21*	-1	5	6	-7	-4
COc1cc(C(=O)Nc2ccc3c(c2)Cc2cc(NC(=O)c4cc(OC)c(OC)c(OC)c4)ccc2-3)cc(OC)c1OC	-2	8	3	-2	7	-15
COc1cc(C(=O)Nc2ccccc2N2CCN(S(C)(=O)=O)CC2)cc(OC)c1OC	-2	-6	-17	16	1	-12
O=C(NC(=S)NNC(=O)c1ccc(Cl)cc1Cl)c1cccnc1	-14	3	-7	17	4	38*
Cc1cc(O)c(Sc2ncn[nH]2)cc1NS(=O)(=O)c1ccc(Cl)cc1	16	-98	.	-6	1	.
CCC1COC(c2cccn2Cc2ccc(Cl)cc2)=N1 (stereo not drawn)	10	5	-8	-3	3	-8
COc1ccc(-c2csc(C(O)c3ccc(F)c(OC)c3)n2)cn1 (stereo not drawn)	6	-15	.	.	5	.
O=c1cnn([C@@H]2O[C@H](CO)[C@@H](O)[C@H]2O)c(=O)[nH]1	-5	.	-46	-1	22*	-5
CC(Nc1nc(-c2ccc(F)cc2)cs1)c1nc2cc(C(F)(F)F)ccc2n1CCOCCO (stereo not drawn)	28*	-5	.	7	-4	.
COc1ccc(NC(=O)Cn2nnc(C(=O)Nc3ccccc3C)c2N)cc1	19*	-4	-4	4	0	0
CC(NCCOCCOc1ccccc1)c1ccccc1 (stereo not drawn)	26*	-5	-10	11	-3	2
Cc1ccc(C)c(NC(=S)c2ccc3ccccc3n2)c1	-3	10	56*	19	0	-11
COc1ccc(/C=N\NC(=O)C2CCCC2)cc1Br	-3	-6	-11	-12	-7	2
O=C1C(Br)=Cc2cccc3cccc1c23	27*	-5	6	34	2	-3
CCCN1CCCCC(NC(=O)c2ccc(F)c(F)c2)C1=O (stereo not drawn)	.	1	.	.	.	.
c1ccc(-c2ccc3ncccc3n2)cc1	1	17	.	.	2	.
COC(=O)[C@]12C[C@H](CC(=O)NCc3cccc(C(F)(F)F)c3)C(=O)N(Cc3cccc4ccccc34)C1=C[C@H](C(C)(C)C)O[C@@H]2C	.	-9	.	.	.	.
O=C(Nc1nccs1)c1c(O)c2c([nH]c1=O)CCCC2	6	-6	.	20	-2	0
COc1cccc(C(=O)N[C@H](C(=O)N2CCC[C@H]2C(=O)NCc2ccccc2)C(C)C)c1	.	6	.	.	.	.
SMILES	NRP1-CendR mod	sPLA2-III inh	Hep lipid drop	Arr AP2 block	HTR2A ag	PfM18AAP inh
COC(=O)C[C@@H]1CC[C@H]2[C@H](COc3ccc(NC(=O)Nc4ccc(Cl)cc4)cc3C(=O)N2C)O1	.	-19	.	.	.	.
CC(CCN1CCC(C(O)(c2ccccc2)c2ccccc2)CC1)Oc1cccc(C(F)(F)F)c1 (stereo not drawn)	.	-20	.	.	.	.
COc1ccc(OC)c(NC(=O)Nc2ccc(O)c3ccccc23)c1	25*	-6	.	36	-8	.
Cc1ccc(N2C(=O)C(Cl)=C(N3CCN(C)CC3)C2=O)c(C)c1	32*	0	2	13	-6	7
Brc1ccc(-c2csc(NNC3=NCCCCC3)n2)cc1	8	9	.	-2	1	2
O=C(NCC1CCOCC1)c1ccc(-c2ccc(F)c(F)c2)c2ccoc12	-7	-2	.	.	-4	.
O=C1OC(c2ccc3ccccc3c2O)(c2ccc3ccccc3c2O)c2ccccc21	26*	-38	.	41	1	.
O=C(NCc1ccc(F)cc1)c1cc(C2CCCCN2S(=O)(=O)c2cccc3cccnc23)on1 (stereo not drawn)	-19	-5	.	.	10	.
CC(C)[C@H](NC(=O)C1CC1)C(=O)N1CCC[C@H]1C(=O)NCc1ccccc1	.	0	.	.	.	.
CCc1ccc(/C=C/C(=O)c2cc(Br)ccc(=O)c2O)cc1	-36	9	1	3	-2	60*
CC(C)NC(=O)COc1coc(CN2CCN(c3ccccc3)CC2)cc1=O	23*	0	6	-1	1	3
COc1cccc(NC(=O)CSc2nc(O)c(C)c(=O)n2-c2ccc(C)cc2)c1	24*	7	-1	-5	-2	-10
O=S1(=O)CCOC[C@H](Cc2ccccc2)N1Cc1cccc(F)c1	35*	1	.	9	4	.
Cc1nn(-c2ccccc2)nc1CNC(=O)C1CCC1	25*	-4	6	-5	-1	5
CN(C)c1ccc(NC(=O)C2C3C=CC(C3)C2C(=O)O)cc1 (stereo not drawn)	2	1	-16	4	-3	55*
CC(=O)N/N=C/c1cc(C(C)C)cc(/C=N/NC(C)=O)c1O	41*	-14	2	-11	-6	7
COC(=O)c1ccc(OC(=O)C2CSC3(C)CCC(=O)N23)cc1 (stereo not drawn)	-6	-2	.	-6	-1	.
Cc1ccc(N(Cc2ccccc2)C(=O)c2ccc(S(=O)(=O)N3CCOCC3)cc2)cc1	-4	-10	.	-4	3	.
O=C(NNC(=O)c1cc2ccccc2cc1O)NC1CCCCC1	-3	14	1	-2	-1	29*
